# Molecular target: T1, Renin (Homo sapiens, UniProt P00797)
# T1 sequence (P00797 whole entry): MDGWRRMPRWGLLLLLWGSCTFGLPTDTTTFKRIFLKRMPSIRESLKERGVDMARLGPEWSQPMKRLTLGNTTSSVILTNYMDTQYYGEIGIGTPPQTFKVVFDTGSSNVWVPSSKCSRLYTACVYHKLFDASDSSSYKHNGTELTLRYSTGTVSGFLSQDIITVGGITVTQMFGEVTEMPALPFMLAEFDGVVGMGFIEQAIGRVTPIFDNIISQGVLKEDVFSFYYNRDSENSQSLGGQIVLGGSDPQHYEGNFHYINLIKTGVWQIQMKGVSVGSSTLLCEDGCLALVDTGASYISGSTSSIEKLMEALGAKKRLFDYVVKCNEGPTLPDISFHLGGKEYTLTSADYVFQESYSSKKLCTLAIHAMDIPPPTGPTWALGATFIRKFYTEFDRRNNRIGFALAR
# Test: Inhibition of human plasma renin at pH 6
# Assay type: cell-free
# In short: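 Human plasma incubated with phenylmethanesulfonyl fluoride and maleate buffer (pH 6.0) plus peptide in 1% Tween 80/water vehicle, 90 min at 37 °C, for angiotensin I generation. Angiotensin I measured by radioimmunoassay kit. Percent inhibition from plasma renin activity versus control tubes. IC50 estimated from semilog plot of three or four peptide concentrations.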
row,IC50 [nM],SMILES
1,0.34,CC[C@@H](C)[C@H](NC(=O)[C@@H](CC(O)[C@H](CC1CCCCC1)NC(=O)[C@@H](CC(=O)O)NC(=O)COc1ccccc1)C(C)C)C(=O)N(C)c1ccccn1 (some centres undefined)
2,1.9,CC[C@@H](C)[C@H](NC(=O)[C@@H](CC(O)[C@H](CC(C)C)NC(=O)[C@@H](CC(=O)O)NC(=O)COc1ccccc1)C(C)C)C(=O)N(C)c1ccccn1 (some centres undefined)
3,8.5,CC[C@@H](C)[C@H](NC(=O)[C@@H](CC(O)[C@H](CC(C)C)NC(=O)[C@H](Cc1c[nH]cn1)NC(=O)COc1ccccc1)C(C)C)C(=O)N(C)c1ccccn1 (some centres undefined)
4,0.7,CC[C@@H](C)[C@H](NC(=O)[C@@H](CC(O)[C@H](CC(C)C)NC(=O)C(C(=O)COc1ccccc1)C(O)C(=O)O)C(C)C)C(=O)N(C)c1ccccn1 (some centres undefined)
5,1.2,CC[C@@H](C)[C@H](NC(=O)[C@@H](CC(O)[C@H](CC(C)C)NC(=O)C(C(=O)Cc1ccccc1)C(O)C(=O)O)C(C)C)C(=O)N(C)c1ccccn1 (some centres undefined)
6,2,CC[C@@H](C)[C@H](NC(=O)[C@@H](CC(O)[C@H](CC1CCCCC1)NC(=O)[C@@H](CC(=O)O)NC(=O)Cc1ccccc1)C(C)C)C(=O)N(C)c1ccccn1 (some centres undefined)
7,220,CC[C@@H](C)[C@H](NC(=O)[C@@H](CC(O)[C@H](CC(C)C)NC(=O)[C@H](Cc1c[nH]cn1)NC(=O)Cc1ccccc1)C(C)C)C(=O)N(C)c1ccccn1 (some centres undefined)
8,3.5,CC[C@@H](C)[C@H](NC(=O)[C@@H](CC(O)[C@H](CC(C)C)NC(=O)[C@@H](CC(=O)O)NC(=O)Cc1ccccc1)C(C)C)C(=O)N(C)c1ccccn1 (some centres undefined)
9,2.2,CC[C@@H](C)CNC(=O)[C@@H](CC(O)[C@H](CC(C)C)NC(=O)C(C(=O)COc1ccccc1)C(O)C(=O)O)C(C)C (some centres undefined)
10,5.2,CC[C@@H](C)CNC(=O)[C@@H](NC(O)[C@@H](CC(=O)[C@H](CC(=O)O)NC(=O)COc1ccccc1)CC1CCCCC1)C(C)C (some centres undefined)
11,6,CC[C@@H](C)CNC(=O)[C@@H](CC(O)[C@H](CC(C)C)NC(=O)C(C(=O)Cc1ccccc1)C(O)C(=O)O)C(C)C (some centres undefined)
12,20,CC[C@@H](C)CNC(=O)[C@@H](CC(O)[C@H](CC(C)C)NC(=O)[C@@H](CC(=O)O)NC(=O)COc1ccccc1)C(C)C (some centres undefined)
13,3.6,CC[C@@H](C)CNC(=O)[C@@H](CC(O)[C@H](CC1CCCCC1)NC(=O)C(C(=O)COc1ccccc1)C(O)C(=O)O)C(C)C (some centres undefined)
14,17,CC[C@@H](C)[C@H](NC(=O)[C@@H](CC(O)[C@H](CC(C)C)NC(=O)C(CC(=O)O)NC(=O)Cc1ccccc1)C(C)C)C(=O)N(C)c1ccccn1 (stereo in doubt)
